Here are results for 1 compound from ChEMBL document CHEMBL3259554, “Discovery, synthesis, and optimization of antimalarial 4(1H)-quinolone-3-diarylethers” (J Med Chem, 2014).

Data set [1] has as its system Plasmodium falciparum. Kind of data set: Antimalarial activity against chloroquine-sensitive Plasmodium falciparum D6 MRA-285 infected in human red blood cells assessed as suppression of parasitemia after 72 hrs by SYBR Green I-based fluorescence method. Type of data set: functional, organism-based. Conditions: D6 MRA-285, 72 h. The procedure, abridged:
(§1)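 Asynchronous parasites in human erythrocytes, RPMI-1640 with HEPES, hypoxanthine, glucose, glutamine, 0.5% Albumax II; 2% hematocrit, 0.2% initial parasitemia. Triplicate 2-fold dilutions from 1 μM (lower start if needed), 72 h at 37 °C under 5% O2/5% CO2/90% N2. SYBR Green I dye-detergent added, 1 h dark at room temperature, fluorescence read. EC50 averaged over at least three determinations.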

Data set [2] in a line: Antimalarial activity against multidrug-resistant Plasmodium falciparum Dd2 MRA-156 infected in human red blood cells assessed as suppression of parasitemia after 72 hrs by SYBR Green I-based fluorescence method. Type of data set: functional. An outline of the steps:
as §1

The subject of data set [3] is Plasmodium falciparum. Kind of data set: Antimalarial activity against atovaquone-resistant clinical isolate Plasmodium falciparum TM90-C2B infected in human red blood cells assessed as suppression of parasitemia after 72 hrs by SYBR Green I-based fluorescence method. It counts as functional, organism-based. The procedure, abridged: as §1
The subject of another data set is HepG2. The data set can be described thus: Cytotoxicity against human HepG2 cells after 24 hrs incubation by Alamar Blue assay. It counts as cell-based. As to conditions: HepG2, 24 h. The procedure, abridged:
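HepG2 cells grown in RPMI-1640 with 10% FBS and seeded at 2 × 10⁴ cells/well, attached overnight. Drug serially diluted from 10 mM DMSO stocks to 2.5 nM–10 μM and incubated 24–36 h. Medium then replaced and cells kept a further 24 h. Resazurin added (final 10 μM) for 3 h, fluorescence read at ex 560/em 590 nm. Run in triplicate; IC50 by nonlinear logistic regression.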

Data set [4] can be described thus: Inhibition of human cytochrome bc1 complex derived from HEK293 cell mitochondria using 50 uM decylubiquinol as substrate. An outline of the steps: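 Mitochondria isolated from HEK-293 cells by Dounce homogenization and differential centrifugation, dispersed in 2 mg/mL dodecyl maltoside for 45 min on ice, then clarified. Baseline-subtracted initial rates expressed as a fraction of uninhibited control.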

The subject of data set [5] is Plasmodium yoelii. The data set can be described thus: Antimalarial activity against Plasmodium yoelii MR4 MRA-428 infected in mouse CF1 assessed as reduction on parasite burden administered through oral gavage once daily for 4 days. Type of data set: functional. Conditions: MR4 MRA-428, po, 96 h. The procedure, abridged: (§2)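 P. yoelii-infected mice, randomly grouped in fours; dosing began day after inoculation (day 1), once daily by oral gavage in PEG-400 for four successive days; initial doses 0.1, 0.3, 1.0, 3.0, 10 mg/kg/day, range adjusted as needed. Day-5 Giemsa-smear parasitemia vs drug-free controls; ED50 derived graphically. Cure = parasite free 30 days after last dose; cure dose termed non-recrudescence dose.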

The test system of data set [6] is Plasmodium yoelii. The data set can be described thus: Antimalarial activity against Plasmodium yoelii MR4 MRA-428 infected in mouse CF1 assessed as dose required to achieve cure measured as 30 days survival administered through oral gavage once daily for 4 days. Type of data set: functional. The procedure, abridged: as §2
Data set [7] deals with Liver microsome. The data set can be described thus: Metabolic stability in rat liver microsomes. It counts as ADME. The procedure, abridged: (§3)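 Compound at 1 μM incubated at 37 °C with liver microsomes (0.4 mg protein/mL) in 0.1 M phosphate pH 7.4. Started with an NADPH-regenerating system plus MgCl₂ and quenched with cold acetonitrile at time points up to 60 min. Parent loss followed by LC-MS and fitted to first-order decay to give half-life and intrinsic clearance. E_H used liver blood flow of 20.7 (human) or 55.2 (rat) mL/min/kg.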
In general terms: Microsomes from liver hold many membrane-bound enzymes, among them those of drug oxidation.

The subject of data set [8] is Liver microsome. The data set can be described thus: Metabolic stability in human liver microsomes. Type of data set: ADME. The procedure, abridged:
as §3

Data set [9] can be described thus: Inhibition of cytochrome bc1 complex isolated from trophozoite stage Plasmodium falciparum. The procedure, abridged:
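P. falciparum mitochondrial preparation assayed for cytochrome c reductase at 35 °C in a stirred cuvette. Buffer: 100 μM decylubiquinol, 100 μM horse heart cytochrome c, 0.1 mg/mL dodecyl maltoside, 60 mM HEPES pH 7.4, 10 mM malonate, 1.0 mM EDTA, 2.0 mM KCN. Baseline subtracted from the initial rate; activity expressed as a fraction of uninhibited control.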

A short description of data set [10]: Selectivity ratio of IC50 for human cytochrome bc1 complex to EC50 for Plasmodium falciparum cytochrome bc1 complex.

For the compound `COc1cc2[nH]c(C)c(-c3ccc(Oc4ccc(OC(F)(F)F)cc4)cc3)c(=O)c2cc1Cl`, the 50% effective concentration (EC50) (usually the concentration needed to bring the measured effect to its halfway point) in the data set on Plasmodium falciparum [1] worked out at 2.2 nM; in data set [2] it was 2.5 nM; in the data set on Plasmodium falciparum [3], 1.4 nM; in data set [9], 0.56 nM. Moreover, the 50% inhibitory concentration (IC50) (in the data set on HepG2; in data set [4]) was greater than 10000 nM each time. The median effective dose (ED50) (commonly the dose that gives a 50% effect, or the effect in half of the subjects) in the data set on Plasmodium yoelii [5] came to 0.02 mg/kg/day. The ED90 with Plasmodium yoelii [5] stood at 0.06 mg/kg/day. In the data set on Plasmodium yoelii [6], the NRD is 0.3 mg/kg/day. Moreover, the Stability entry with Liver microsome [7] and in the data set with Liver microsome [8] was “Stable” each time. For the same compound, the Ratio IC50/EC50 in data set [10] was greater than 20000.
